bCat KO growth = beta-catenin-lacking colon tumor cell growth suppression | HCT116 beta-catenin knockout viability, CellTiter-Glo, 60 h; hits give low values | viability, % at 10 µM | 140,000 compounds, 1.5% hits | AID 818;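 active means viability at or under a set limit, the compound median less 4 SD, cut at about 6% in these data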;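 further: 0% = Hyamine 1622 control at 20 µM and 100% = untreated cell control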
HCT116 PTEN-null = PTEN-deleted cell growth suppression. 140,000 compounds, 1.2% hits. HCT116 PTEN-null viability, CellTiter-Glo, 60 h; hits give low values. viability, % at 10 µM;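 active means viability at or below a set limit, 4 SD under the median of all tested compounds, cut at about 3.7% in these data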;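 further: PTEN knockout HCT116 line with beta catenin targeted HCT116 as companion control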
Fibroblast inh = blocks proliferation of human lung fibroblasts | LL 47 human lung fibroblast viability, ATP luminescence; hits give low values | viability, % at 10 µM | 85,000 compounds, 1.1% hits | AID 719;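 active means viability at or below 50% in the single dose screen; inactive means viability above 50%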;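 further: compound exposure lasted 72 h before the ATP readout; 100% = median luminescence of untreated cell-only wells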
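Material: human lung fibroblast line LL 47, low passage; Evaluation: viability percentage against median untreated-cell control; Buffer or medium: 15% FBS in IMEM; Incubation: 72 h compound exposure at 37 °C after overnight plating; Dosing: 0.1% DMSO in all compound wells; Measured by: CellTiter-Glo luminescence.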
H69AR inhibit = growth inhibitors of human H69AR lung tumor cells. H69AR lung tumor viability, ATP luminescence, 72 h; hits give low values. viability, % at 10 µM. 85,000 compounds, 6% hits;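 active means viability at or below 40%; inactive means viability above 40%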;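 further: multidrug resistant small cell line overexpressing MRP-1 efflux transporter; 100% = mean luminescence of untreated control wells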
HUVEC inhibit = blocks proliferation of human endothelial cells; 86,000 compounds, 1.1% hits; viability, % at 10 µM (by protocol); HUVEC proliferation, CellTiter-Glo luminescence, 72 h; hits give low values; AID 648;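 active means viability at or below 30%; inactive means viability above 30%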;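 further: 100% = median luminescence of DMSO-only cell control wells on each plate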
Active calls of the source: *. The full list was thinned out, with hits kept by preference.

How did Cc1nn(Cc2ccc(Cl)cc2Cl)c(C)c1NC(=O)CCl do in these assays?
bCat KO growth: 10.7; HCT116 PTEN-null: 9.1; Fibroblast inh: 23.2*; H69AR inhibit: 1.6*; HUVEC inhibit: 75.0

How did Cc1ccc(NC(=O)N(CCCN2CCOCC2)Cc2cc3cc4c(cc3[nH]c2=O)OCO4)cc1 do in these assays?
bCat KO growth: 73.3; HCT116 PTEN-null: 83.3

How did Cn1c(N/N=C/c2c[nH]c3ccccc23)nc2ccccc21 do in these assays?
bCat KO growth: 1.5*; HCT116 PTEN-null: 0.9*

What do the screens show for `COc1ccc(S(=O)(=O)Nc2cc3c(C(C)=O)c(C)oc3c3ccccc23)cc1`?
bCat KO growth: 18.9; HCT116 PTEN-null: 19.1; Fibroblast inh: 50.6; H69AR inhibit: 24.6*; HUVEC inhibit: 37.0

How did Cc1ccc(NC(=O)c2cc(N3CCOCC3)nc3ccccc23)cc1 do in these assays?
bCat KO growth: 72.9; HCT116 PTEN-null: 61.1; Fibroblast inh: 85.5; H69AR inhibit: 33.4*; HUVEC inhibit: 90.5

How did CCCCCCCCOC(=O)C(NC(=O)CCC(=O)Nc1ccc(S(N)(=O)=O)cc1)C(O)c1ccccc1 (centres undefined) do in these assays?
bCat KO growth: 94.3; HCT116 PTEN-null: 94.9; Fibroblast inh: 96.9; H69AR inhibit: 91.5; HUVEC inhibit: 77.7

How did Cc1ccccc1CSCC(=O)NCc1ccco1 do in these assays?
bCat KO growth: 102.0; HCT116 PTEN-null: 94.9

How did CCc1cccc(C)c1NC(=O)CN(C)Cc1ccccc1F do in these assays?
bCat KO growth: 84.6; HCT116 PTEN-null: 88.0

Results for Cn1nc([N+](=O)[O-])nc1Sc1ccc(Cl)cc1 ?
bCat KO growth: 83.9; HCT116 PTEN-null: 77.7

How did Cc1cc2n(n1)C(c1ccccc1)CC(c1ccc(Br)cc1)=N2 (centres undefined) do in these assays?
bCat KO growth: 80.0; HCT116 PTEN-null: 73.0

Results for COc1ccc(C(=O)Cn2c(Br)nc3c2c(=O)n(C)c(=O)n3C)cc1OC ?
bCat KO growth: 98.2; HCT116 PTEN-null: 103.9; Fibroblast inh: 100.8; H69AR inhibit: 68.8; HUVEC inhibit: 109.4

Results for Cc1ccc(C=Nc2ccccc2C(N)=O)o1 ?
bCat KO growth: 96.2; HCT116 PTEN-null: 92.7

How did FC(F)(F)c1nnc2c(Sc3ccccc3)nc3ccc(Cl)cc3n12 do in these assays?
bCat KO growth: 3.6*; HCT116 PTEN-null: 4.4

How did Cc1cccnc1NC(=O)CSc1nnc(Cc2ccccc2)o1 do in these assays?
bCat KO growth: 93.8; HCT116 PTEN-null: 98.6; Fibroblast inh: 96.7; H69AR inhibit: 100.4; HUVEC inhibit: 100.2

What do the screens show for `N#CCSc1nc2cc(C(=O)N3CCCC3)ccc2c(=O)n1Cc1ccccc1`?
bCat KO growth: 93.3; HCT116 PTEN-null: 78.0

What do the screens show for `Cc1ccc(NC(=O)CCC(=O)NNC(=O)C(c2ccccc2)c2ccccc2)c(C)c1`?
bCat KO growth: 77.5; HCT116 PTEN-null: 90.0

Results for c1ccc(CC2CCN(C3=Nc4cccc5cccc3c45)CC2)cc1 ?
bCat KO growth: 20.9; HCT116 PTEN-null: 16.6; Fibroblast inh: 77.0; H69AR inhibit: 26.4*; HUVEC inhibit: 7.2*

Results for CCOC(=O)c1sc(Nc2nc3c(OC)cccc3s2)nc1C ?
bCat KO growth: 29.0; HCT116 PTEN-null: 27.0

How did COc1cc(NS(=O)(=O)c2ccc3c(c2)oc(=O)n3C)cc(OC)c1OC do in these assays?
bCat KO growth: 31.0; HCT116 PTEN-null: 28.1; Fibroblast inh: 92.3; H69AR inhibit: 26.9*; HUVEC inhibit: 70.6

How did CCCCc1cc(=O)oc2cc(OCC(=O)N3CCc4ccccc43)ccc12 do in these assays?
bCat KO growth: 94.0; HCT116 PTEN-null: 99.2; Fibroblast inh: 104.2; H69AR inhibit: 28.8*; HUVEC inhibit: 55.4

How did COc1ccc(NCc2ccc([N+](=O)[O-])s2)cc1 do in these assays?
bCat KO growth: 61.9; HCT116 PTEN-null: 68.0

Screening results as filed in PubChem.
